In brackets after ≈: the same amount, converted by molar mass.
Columns and labels:
[1] = tested on: Mycobacterium kansasii; assay: Antimycobacterial activity against Mycobacterium kansasii isolate 6509/96 after 14 days; format: functional; details: isolate 6509/96, 336 h
Summary of the method: (§1)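 Compounds were added as DMSO solutions to Sula semisynthetic medium at 250, 125, 62, 32, 16, 8, 4, 2 and 1 µmol/L. Two M. kansasii strains were used: CNCTC My 235/80 and clinical isolate 6509/96, each with strain dilution 10^-4. Incubation was at 37 °C, and MIC was read at 7, 14 and 21 days.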

[2] = tested on: Mycobacterium kansasii; assay: Antimycobacterial activity against Mycobacterium kansasii CNCTC My 235/80 after 21 days; format: functional; details: CNCTC My 235/80, 504 h; summary of the method: as §1
[3] = tested on: Mycobacterium kansasii; assay: Antimycobacterial activity against Mycobacterium kansasii CNCTC My 235/80 after 14 days; format: functional; details: CNCTC My 235/80, 336 h; summary of the method: as §1
[4] = tested on: Mycobacterium avium; assay: Antimycobacterial activity against Mycobacterium avium CNCTC My 330/88 after 14 days; format: functional; details: CNCTC My 330/88, 336 h
Summary of the method: (§2)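 Broth dilution in Sula semisynthetic medium, compounds added as DMSO solutions at 250, 125, 62, 32, 16, 8, 4, 2 and 1. Strains came from the Czech National Collection of Type Cultures; the M. tuberculosis inoculum was diluted 10^-3. Cultures were incubated at 37 °C, and MIC was read after 7, 14 and 21 days.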

[5] = tested on: Mycobacterium kansasii; assay: Antimycobacterial activity against Mycobacterium kansasii isolate 6509/96 after 21 days; format: functional; details: isolate 6509/96, 504 h; summary of the method: as §1
[6] = tested on: Mycobacterium tuberculosis; assay: Antimycobacterial activity against Mycobacterium tuberculosis CNCTC My 331/88 after 21 days; format: functional; details: CNCTC My 331/88, 504 h; summary of the method: as §2
[7] = Stability assessed as half life in phosphate buffer at pH 7.4 by UV-visible spectroscopy; format: physicochemical
Summary of the method: (§3)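 Compound in methanolic solution (10 or 20 µL) was added to tempered 7 × 10^-2 M phosphate buffer (2 mL) at pH 7.4 or 5.5, 37 °C. The absorbance decrease at 224 nm was followed by UV/vis.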

[8] = tested on: HCT-8; assay: Cytotoxicity against human HCT8 cells after 72 hrs by XTT assay; format: functional, cell-based; details: HCT-8, 72 h
Summary of the method: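 HCT-8 cells were grown in EMEM with 5% FBS at 37 °C under 5% CO2. They were harvested with trypsin, seeded at 2 × 10^5 cells/mL and left 24 h. Medium was then replaced with compound in DMSO. DMSO-only wells served as the viability control and 20% DMSO as the cytotoxic control. Reagent was added for 4 h and absorbance read at 450 nm. Triplicates; EC50 reported.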

[9] = tested on: Mycobacterium kansasii; assay: Antimycobacterial activity against Mycobacterium kansasii CNCTC My 235/80 after 7 days; format: functional; details: CNCTC My 235/80, 168 h; summary of the method: as §1
[10] = tested on: Mycobacterium avium; assay: Antimycobacterial activity against Mycobacterium avium CNCTC My 330/88 after 21 days; format: functional; details: CNCTC My 330/88, 504 h; summary of the method: as §2
[11] = Selectivity index, ratio of EC50 for human HCT8 cells to MIC for Mycobacterium tuberculosis CNCTC My 331/88; format: functional, HCT-8
Summary of the method: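 SI is EC50 in HCT-8 cells divided by the M. tuberculosis MIC. HCT-8 cells were grown in EMEM with 5% FBS at 37 °C under 5% CO₂, trypsinised and seeded at 2 × 10⁵ cells/mL. After 24 h the medium was replaced with compound in DMSO. Controls were DMSO alone and 20% DMSO. Absorbance was read at 450 nm 4 h after reagent addition, in triplicate.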

[12] = tested on: Mycobacterium kansasii; assay: Antimycobacterial activity against Mycobacterium kansasii isolate 6509/96 after 7 days; format: functional; details: isolate 6509/96, 168 h; summary of the method: as §1
[13] = Stability assessed as half life in phosphate buffer at pH 5.5 by UV-visible spectroscopy; format: physicochemical; summary of the method: as §3
[14] = tested on: Mycobacterium tuberculosis; assay: Antimycobacterial activity against Mycobacterium tuberculosis CNCTC My 331/88 after 14 days; format: functional; details: CNCTC My 331/88, 336 h; summary of the method: as §2
[15] = Lipophilicity, log K by HPLC; format: physicochemical
Summary of the method: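 Capacity factors k were measured by RP-HPLC and log k was calculated from them.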

SMILES: O=C(N[C@@H](Cc1ccccc1)C(=O)Oc1cc(Cl)ccc1C(=O)Nc1ccc(Cl)cc1)OCc1ccccc1
- MIC [1]: 8 µM (≈ 4.51 µg/mL)
- MIC [2]: 8 µM (≈ 4.51 µg/mL)
- MIC [3]: 8 µM (≈ 4.51 µg/mL)
- MIC [4]: 8 µM (≈ 4.51 µg/mL)
- MIC [5]: 8 µM (≈ 4.51 µg/mL)
- MIC [6]: 4 µM (≈ 2.25 µg/mL)
- half-life [7]: 25.3 min
- EC50 [8]: 82.9 µM
- MIC [9]: 4 µM (≈ 2.25 µg/mL)
- MIC [10]: 8 µM (≈ 4.51 µg/mL)
- Ratio [11]: 20.73
- MIC [12]: 4 µM (≈ 2.25 µg/mL)
- half-life [13]: 21.9 min
- MIC [14]: 4 µM (≈ 2.25 µg/mL)
- log K [15]: 1.0304

— ChEMBL document CHEMBL1136894, “New antituberculotics originated from salicylanilides with promising in vitro activity against atypical mycobacterial strains” (Bioorg Med Chem, 2009)
